ChEMBL document CHEMBL2417469, “Synthesis of novel analogs of 2-pyrazoline obtained from [(7-chloroquinolin-4-yl)amino]chalcones and hydrazine as potential antitumor and antimalarial agents” (Eur J Med Chem, 2013)

What was measured:
Type in all cases: functional
M14 = assay: Cytotoxicity against human M14 cells after 48 hrs by SRB assay; conditions: M14, 48 h
In short: (§1)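 NCI 60-cell-line screen. Cells preincubated 24 h at 37 °C, 5% CO2; time-zero plates TCA-fixed. Compounds dissolved in DMSO and tested at five concentrations (100, 10, 1.0, 0.1, 0.01 µM) for 48 h continuous exposure. Adherent cells fixed with cold TCA (10% final), then SRB stained; absorbance at 515 nm. GI50, TGI and LC50 calculated from growth relative to time-zero and untreated controls.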

UO-31 = assay: Cytotoxicity against human UO31 cells after 48 hrs by SRB assay; conditions: UO-31, 48 h
In short: (§2)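 NCI 60-cell screen. Cells grew 24 h (37 °C, 5% CO2) before compound was added. Compounds were in DMSO and diluted in medium with gentamicin, then tested at five levels (100, 10, 1.0, 0.1, 0.01 µM) with 48 h continuous exposure. Adherent cells were fixed with TCA (10% final) and stained with 0.4% SRB, absorbance read at 515 nm. A time-zero plate was included. LC50 is the concentration giving 50% loss of protein relative to time zero.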

Hs-578T = assay: Cytotoxicity against human Hs578T cells after 48 hrs by SRB assay; in short: as §1
MDA-MB-435 = assay: Cytotoxicity against human MDA-MB-435 cells after 48 hrs by SRB assay; conditions: MDA-MB-435, 48 h; in short: as §1
[1] = Cytotoxicity against human EKVX cells after 48 hrs by SRB assay; in short: as §1
NCI-H460 = assay: Cytotoxicity against human NCI-H460 cells after 48 hrs by SRB assay; conditions: NCI-H460, 48 h; in short: as §1
MCF7 = assay: Cytotoxicity against human MCF7 cells after 48 hrs by SRB assay; conditions: MCF7, 48 h; in short: as §1
SNB-19 = assay: Cytotoxicity against human SNB19 cells after 48 hrs by SRB assay; conditions: SNB-19, 48 h; in short: as §2
NCI-H522 = assay: Cytotoxicity against human NCI-H522 cells after 48 hrs by SRB assay; conditions: NCI-H522, 48 h; in short: as §1
HL-60(TB) = assay: Cytotoxicity against human HL-60(TB) cells after 48 hrs by SRB assay; conditions: HL-60, 48 h; in short: as §1
OVCAR-3 = assay: Cytotoxicity against human OVCAR3 cells after 48 hrs by SRB assay; conditions: OVCAR-3, 48 h; in short: as §1
KM12 = assay: Cytotoxicity against human KM12 cells after 48 hrs by SRB assay; conditions: KM12, 48 h; in short: as §1
PC-3 = assay: Cytotoxicity against human PC3 cells after 48 hrs by SRB assay; conditions: PC-3, 48 h; in short: as §1
OVCAR-4 = assay: Cytotoxicity against human OVCAR4 cells after 48 hrs by SRB assay; conditions: OVCAR-4, 48 h; in short: as §1
HOP-62 = assay: Cytotoxicity against human HOP62 cells after 48 hrs by SRB assay; conditions: HOP-62, 48 h; in short: as §1
UACC-62 = assay: Cytotoxicity against human UACC62 cells after 48 hrs by SRB assay; conditions: UACC-62, 48 h; in short: as §2
HCC 2998 = assay: Cytotoxicity against human HCC2998 cells after 48 hrs by SRB assay; conditions: HCC 2998, 48 h; in short: as §1
IGROV-1 = assay: Cytotoxicity against human IGROV1 cells after 48 hrs by SRB assay; conditions: IGROV-1, 48 h; in short: as §1
SK-MEL-2 = assay: Cytotoxicity against human SK-MEL-2 cells after 48 hrs by SRB assay; conditions: SK-MEL-2, 48 h; in short: as §1
UACC-257 = assay: Cytotoxicity against human UACC257 cells after 48 hrs by SRB assay; conditions: UACC-257, 48 h; in short: as §2
HOP-92 = assay: Cytotoxicity against human HOP92 cells after 48 hrs by SRB assay; conditions: HOP-92, 48 h; in short: as §1
NCI/ADR-RES = assay: Cytotoxicity against human NCI/ADR-RES cells after 48 hrs by SRB assay; in short: as §1
NCI-H23 = assay: Cytotoxicity against human NCI-H23 cells after 48 hrs by SRB assay; conditions: NCI-H23, 48 h; in short: as §1
HCT-15 = assay: Cytotoxicity against human HCT15 cells after 48 hrs by SRB assay; conditions: HCT-15, 48 h; in short: as §1
MDA-MB-231 = assay: Cytotoxicity against human MDA-MB-231 cells after 48 hrs by SRB assay; conditions: MDA-MB-231, 48 h; in short: as §1
LOX IMVI = assay: Cytotoxicity against human LOXIMVI cells after 48 hrs by SRB assay; in short: as §1
DU-145 = assay: Cytotoxicity against human DU145 cells after 48 hrs by SRB assay; conditions: DU-145, 48 h; in short: as §1
SK-MEL-5 = assay: Cytotoxicity against human SK-MEL-5 cells after 48 hrs by SRB assay; conditions: SK-MEL-5, 48 h; in short: as §1
786-0 = assay: Cytotoxicity against human 786-0 cells after 48 hrs by SRB assay; conditions: 786-0, 48 h; in short: as §1
MDA-MB-468 = assay: Cytotoxicity against human MDA-MB-468 cells after 48 hrs by SRB assay; conditions: MDA-MB-468, 48 h; in short: as §1
A549 = assay: Cytotoxicity against human A549/ATCC cells after 48 hrs by SRB assay; conditions: A549, 48 h; in short: as §1
SF-268 = assay: Cytotoxicity against human SF268 cells after 48 hrs by SRB assay; conditions: SF-268, 48 h; in short: as §1
NCI-H226 = assay: Cytotoxicity against human NCI-H226 cells after 48 hrs by SRB assay; conditions: NCI-H226, 48 h; in short: as §1
BT-549 = assay: Cytotoxicity against human BT549 cells after 48 hrs by SRB assay; conditions: BT-549, 48 h; in short: as §1
SN12C = assay: Cytotoxicity against human SN12C cells after 48 hrs by SRB assay; in short: as §1
SNB-75 = assay: Cytotoxicity against human SNB75 cells after 48 hrs by SRB assay; conditions: SNB-75, 48 h; in short: as §2
[2] = read-out: LC50 (the source's name)

Compound: O=CN1N=C(c2ccc(Nc3ccnc4cc(Cl)ccc34)cc2)CC1c1ccc(Cl)cc1 (stereo unspecified)
- GI50 (M14): 0.62 µM
- CC50 (M14; [2]): > 100 µM
- GI50 (UO-31): 1.3 µM
- LC50 (UO-31): > 100 µM
- GI50 (Hs-578T): 3.93 µM
- LC50 (50% net cell kill) (Hs-578T): > 100 µM
- GI50 (MDA-MB-435): 0.2 µM
- LC50 (MDA-MB-435): > 100 µM
- LC50 [1]: > 100 µM
- GI50 (NCI-H460): 0.59 µM
- LC50 (NCI-H460): > 100 µM
- GI50 (MCF7): 0.48 µM
- CC50 (MCF7; [2]): > 100 µM
- GI50 (SNB-19): 1.92 µM
- LC50 (SNB-19): > 100 µM
- GI50 (NCI-H522): 0.39 µM
- CC50 (NCI-H522; [2]): > 100 µM
- GI50 (HL-60(TB)): 0.38 µM
- CC50 (HL-60(TB); [2]): > 100 µM
- GI50 (OVCAR-3): 0.35 µM
- LC50 (OVCAR-3): > 100 µM
- GI50 (KM12): 0.54 µM
- LC50 (concentration killing 50% of cells) (KM12): > 100 µM
- GI50 (PC-3): 0.48 µM
- LC50 (PC-3): > 100 µM
- GI50 (OVCAR-4): 6.48 µM
- LC50 (OVCAR-4): > 100 µM
- GI50 (HOP-62): 0.86 µM
- LC50 (50% lethal concentration) (HOP-62): > 100 µM
- GI50 (UACC-62): 0.57 µM
- CC50 (UACC-62; [2]): > 100 µM
- GI50 (HCC 2998): 1.61 µM
- LC50 (HCC 2998): > 100 µM
- GI50 (IGROV-1): 5.01 µM
- LC50 (concentration killing 50% of cells relative to time zero) (IGROV-1): > 100 µM
- GI50 (SK-MEL-2): 7.86 µM
- LC50 (SK-MEL-2): > 100 µM
- GI50 (UACC-257): > 100 µM
- LC50 (UACC-257): > 100 µM
- GI50 (HOP-92): > 100 µM
- LC50 (concentration killing 50% of cells) (HOP-92): > 100 µM
- GI50 (NCI/ADR-RES): 0.36 µM
- CC50 (NCI/ADR-RES; [2]): > 100 µM
- GI50 (NCI-H23): 2.77 µM
- CC50 (NCI-H23; [2]): > 100 µM
- GI50 (HCT-15): 0.58 µM
- LC50 (concentration killing 50% of cells relative to time zero) (HCT-15): > 100 µM
- GI50 (MDA-MB-231): 1.43 µM
- LC50 (concentration killing 50% of cells present at time zero) (MDA-MB-231): > 100 µM
- GI50 (LOX IMVI): 0.6 µM
- LC50 (LOX IMVI): > 100 µM
- GI50 (DU-145): 1.94 µM
- LC50 (concentration killing 50% of cells) (DU-145): > 100 µM
- GI50 (SK-MEL-5): 0.81 µM
- LC50 (concentration killing 50% of cells present at time zero) (SK-MEL-5): > 100 µM
- GI50 (786-0): 0.91 µM
- LC50 (786-0): > 100 µM
- GI50 (MDA-MB-468): 0.32 µM
- LC50 (MDA-MB-468): > 100 µM
- GI50 (A549): 0.99 µM
- CC50 (A549; [2]): > 100 µM
- GI50 (SF-268): 0.85 µM
- LC50 (SF-268): > 100 µM
- GI50 (NCI-H226): 4.66 µM
- LC50 (50% lethal concentration) (NCI-H226): > 100 µM
- GI50 (BT-549): 4.77 µM
- LC50 (50% net cell kill vs time zero) (BT-549): > 100 µM
- GI50 (SN12C): 0.98 µM
- LC50 (50% net cell kill relative to time zero) (SN12C): > 100 µM
- GI50 (SNB-75): 0.42 µM
- LC50 (50% net cell kill) (SNB-75): > 100 µM
